Screens as filed in PubChem.
Insulin prom act – TRM-6 insulin promoter activation. activation, % at 2 µM. TRM-6 cells (human fetal islet line), insulin promoter eGFP reporter, imaging; plate-scaled: unstimulated 0, stimulated control 100. 0.81% of 130,000 active;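 active = activation at 2 µM above a set limit, confirmed on inspection of the cell images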;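 also: share of cells whose green reporter signal exceeds an intensity cutoff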
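System – TRM-6 insulin promoter–eGFP reporter cells · Probe or stimulus – 0.75 µM tamoxifen as reporter inducer · Dosing – single-point 2 µM compound dose · Incubation – tamoxifen pre-incubation 15 h overnight, then compound exposure 48 h at 37 °C · Measured by – fixed-cell fluorescence microscopy, eGFP plus Hoechst · Evaluation – percent GFP-positive cells normalized to per-plate controls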
Starred values were filed as active, the others as inactive. This excerpt belongs to a sample that is enriched for hits.

Screening O=C(Nc1ccc(F)c(F)c1)c1ccco1 returned Insulin prom act -7.1.
For CCOCCC(=O)Nc1cc(Cl)ccc1OC the results were Insulin prom act -3.3.
For O=C(CSc1nnc2ccccn12)Nc1ccccc1C(=O)O the results were Insulin prom act -2.7.
Screening COC(=O)c1ccc(C(=O)OC)c(NC(=O)c2cc3ccccc3o2)c1 returned Insulin prom act -26.2.
Screening CC(=O)c1cccc(NC(=O)N2CCCC2C(=O)NCc2ccc3c(c2)OCO3)c1 (centres undefined) returned Insulin prom act 8.3.
For O=C(c1ccc(S(=O)(=O)c2ccccc2)cc1)N1CCc2ccccc2C1 the results were Insulin prom act 5.6.
For O=C(Cc1ccccc1)N/N=C/c1ccc(-c2ccc([N+](=O)[O-])cc2)o1 the results were Insulin prom act 0.0.
`O=C(CCCN1C(=O)c2ccccc2C1=O)NCc1ccco1` gave Insulin prom act 238.9.
O=C(COc1ccc(Cl)cc1)NCc1cn2cc(Cl)ccc2n1 was read as Insulin prom act -2.7.
`CCN(CC)S(=O)(=O)c1cc(C(=O)OCC(=O)Nc2cccc(C)c2C)ccc1F` gave Insulin prom act 0.0.
For O=C(O)CC(c1ccccc1)c1ccccc1 the results were Insulin prom act 0.0.
Screening CCOC(=O)c1cnc(SCC(=O)Nc2ccc(NC(=O)CC)c(OC)c2)nc1N returned Insulin prom act -7.1.
Cc1nc(N2CCN(S(=O)(=O)c3ccccc3)CC2)c2cc(-c3ccccc3)sc2n1 was read as Insulin prom act 81.2*.
Cc1[nH]nc2ncc(C(=O)c3ccccc3O)cc12 was read as Insulin prom act -80.0.
Screening O=C(NCC1OCCc2ccccc21)c1ccc(NC(=O)c2ccc(Cl)cc2)cc1 (centres undefined) returned Insulin prom act -6.5.
Cc1ccc(-c2ccc(CCC(=O)O)n2-c2cccc(O)c2)cc1 was read as Insulin prom act 291.3*.
O=C1CCCCC1C(Nc1ccc(Cl)cc1)c1ccccc1 (centres undefined) was read as Insulin prom act 213.8*.
`CCc1nc2sc3c(c2c(=O)o1)CCCC3` gave Insulin prom act -7.1.
`Cc1cc(Cl)cc(Cl)c1OCCOc1cccc2cccnc12` gave Insulin prom act 83.9*.
O=C(c1ccc(F)cc1)c1cn[nH]c1-c1ccccc1O was read as Insulin prom act 171.0*.
For COc1ccc(OC(C)C(=O)Nc2cccc(OC)c2)cc1 (centres undefined) the results were Insulin prom act -7.9.
Screening O=C(Nc1ccccc1C(=O)N1CCCC1)C1COc2ccccc2O1 (centres undefined) returned Insulin prom act -8.3.
`Cc1ccc(C2(C)NC(=O)N(CC(=O)c3ccc(Cl)s3)C2=O)cc1` (centres undefined) gave Insulin prom act 3.3.
COn1c(=O)c(-c2cccs2)[n+]([O-])c2ccccc21 was read as Insulin prom act 87.2*.
O=C1c2cccc3cccc(c23)C(=O)N1CC1CCN(S(=O)(=O)c2ccc(F)cc2)CC1 was read as Insulin prom act 0.0.
`COc1ccc(CCNC(=O)C2CCN(S(=O)(=O)N3CCC4(CC3)OCCO4)CC2)cc1OC` gave Insulin prom act 0.0.
`Cc1cc(C)n(CC(O)CN2c3ccccc3Sc3ccccc32)n1` (centres undefined) gave Insulin prom act 209.1*.
For Cc1cc(Cl)cc(Cl)c1OCCOCCN(C)C the results were Insulin prom act 128.6.
O=C(Nc1ccc(Oc2cccnc2)cc1)c1cccc([N+](=O)[O-])c1 was read as Insulin prom act 5.9.
`Cc1ccc(S(=O)(=O)Nc2ccccc2C(=O)Nc2nc(-c3ccc(F)cc3)cs2)cc1` gave Insulin prom act -5.1.
`CN1CC=C2C(C#N)=C(N)C(C#N)(C#N)[C@H](c3cccs3)[C@H]2C1` gave Insulin prom act 107.9.
Screening Cc1ccc(S(=O)(=O)N2CCOCC2)cc1NC(=O)Cn1ccsc1=N returned Insulin prom act -5.4.
For S=C(Nc1ccc(Cl)c(Cl)c1)NC1CCCCC1 the results were Insulin prom act 9.1.
Cc1ccc(C(=O)Nc2cccc(C(=O)NCc3ccco3)c2)cc1 was read as Insulin prom act 7.7.
Screening COc1cccc(-c2noc(-c3ccc(Br)o3)n2)c1 returned Insulin prom act -6.7.
CC(=O)Nc1ccc(C(=O)NNC(=O)Cc2ccccc2)cc1 was read as Insulin prom act -7.1.
For O=C(Nc1nnc(-c2cccs2)o1)c1ccc(S(=O)(=O)N2CCOCC2)cc1 the results were Insulin prom act 5.6.
For COc1ccc(C)cc1NC(=O)CSc1nnc(CC(=O)Nc2ccccc2C)n1C the results were Insulin prom act -66.7.
CCCCNS(=O)(=O)c1ccc(OCC(=O)OC)cc1 was read as Insulin prom act 8.3.
Nc1nc(SCc2c(F)cccc2Cl)[nH]c(=O)c1-c1ccccc1 was read as Insulin prom act -3.3.
Screening Cc1nc2sc3c(c2c(=O)n1N)CCC3 returned Insulin prom act 0.0.
